Paper PMC7941583 (Cancer Reports, 2020)
The star is where a group is joined. Cbz = O=C(OCc1ccccc1)*; CH2F = FC*

Tests used:
DU145 cells [1] = experiment: Cell growth; assay type: cell-based, human
LNCaP cells [2] = experiment: Cell growth; assay type: cell-based, human
PC‐3 cells [3] = experiment: Cell growth; assay type: cell-based, human
LNCaP cells [4] = experiment: TUNEL assay of apoptosis; assay type: cell-based, human; conditions: for proportion of apoptotic cells (TUNEL): 10^−6 M, 60 hours post‐treatment
How it was run: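 Serum-free adapted LNCaP cells (5 × 10^5 per 75 cm2 flask) were treated with 10−6 M test compound or vehicle over a time course. Z-VAD-FMK (50 μM) was added 1 h before compound where indicated. Adherent plus floating cells were cytospun and stained by TdT fluorescein in situ labelling. Positive cells were counted per 500 cells in five fields, on three slides per sample; results are % apoptotic cells.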

PC‐3 cells [5] = experiment: Colony forming efficiency, PC‐3; assay type: cell-based, human; conditions: PC‐3, Figure 4A
How it was run: (§1)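 Serum-free adapted cells were trypsinized (0.25% trypsin in PBS, 5 min, 37°C) into single-cell suspensions; suspensions under 90% trypan-blue-viable were discarded. 1000 cells per 65-mm dish were grown 21 days at 37°C, 5% CO2, in RPMI 1640 plus ITS+1 with test compound, refreshed every 5 days. Colonies were fixed in 1% formaldehyde and stained with methylene blue. CFE = colonies/cells inoculated × 100.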

RARγ = molecular target: T1, RARγ (Homo sapiens, UniProt P13631); conditions: binding affinities of synthetic retinoids; cited from earlier work
T1 sequence (P13631 185-419 limits assumed): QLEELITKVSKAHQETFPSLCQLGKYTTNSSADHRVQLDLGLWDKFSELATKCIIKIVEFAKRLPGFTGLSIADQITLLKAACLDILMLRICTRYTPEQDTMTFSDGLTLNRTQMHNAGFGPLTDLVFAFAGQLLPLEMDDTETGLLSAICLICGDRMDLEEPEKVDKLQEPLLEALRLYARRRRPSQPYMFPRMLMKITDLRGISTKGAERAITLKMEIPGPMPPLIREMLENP

RARα = molecular target: T2, RARα (Homo sapiens, UniProt P10276); conditions: binding affinities of synthetic retinoids; cited from earlier work
T2 sequence (P10276 183-417 limits assumed): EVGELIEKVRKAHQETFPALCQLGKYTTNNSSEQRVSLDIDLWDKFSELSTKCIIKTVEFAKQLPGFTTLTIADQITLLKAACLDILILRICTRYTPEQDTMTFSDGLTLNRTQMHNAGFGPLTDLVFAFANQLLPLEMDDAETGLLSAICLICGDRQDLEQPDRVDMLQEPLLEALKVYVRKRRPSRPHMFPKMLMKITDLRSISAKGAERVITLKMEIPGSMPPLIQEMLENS

DU145 cells [6] = experiment: Colony forming efficiency, DU145; assay type: cell-based, human; conditions: DU145, Figure 4A
How it was run: as §1

RARβ = molecular target: T3, RARβ (Homo sapiens, UniProt P10826); conditions: binding affinities of synthetic retinoids; cited from earlier work
T3 sequence (P10826 183-417 limits assumed): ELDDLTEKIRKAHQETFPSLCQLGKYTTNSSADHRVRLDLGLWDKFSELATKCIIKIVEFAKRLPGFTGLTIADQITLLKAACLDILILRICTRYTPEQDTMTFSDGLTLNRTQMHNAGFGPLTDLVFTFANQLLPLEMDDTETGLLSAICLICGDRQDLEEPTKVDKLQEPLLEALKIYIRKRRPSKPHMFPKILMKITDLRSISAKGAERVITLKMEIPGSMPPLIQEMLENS

LNCaP cells [7] = experiment: Colony forming efficiency, LNCaP; assay type: cell-based, human; conditions: Figure 4A
How it was run: as §1

LNCaP cells [8] = experiment: Cell cycle analysis; assay type: cell-based, human; conditions: 10^−6 M; for proportion of cells sub‐G0/G1: 48‐hour timepoint
How it was run: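 Serum-free adapted LNCaP cells treated with test compound over a time course to 48 h. Harvested cells stained with propidium iodide and analysed by flow cytometry. Phases were assigned by DNA content: 2n is G1, 4n is G2/M, and between 2n and 4n is S. Cells below 2n (sub-G1) were scored as apoptotic. Results are percentages of cells per phase.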

LNCaP cells [9] = conditions: previous data; cited from earlier work
LNCaP cells [10] = experiment: Metabolic activity; assay type: cell-based, human; conditions: concentrations of 10^−6 M and above
How it was run: (§2)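 Serum-free adapted LNCaP, PC-3, DU145 or RWPE-1 cells were seeded at 400 cells/well in RPMI-1640 plus ITS+1. Test compound was added at seeding and again at day 2 by medium change. Viability was read at day 5 as intracellular ATP by luminescence (ViaLight HS). Results are % viable cells relative to vehicle control; at least three experiments in triplicate, mean ± SD.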

caspase‐9 = experiment: Fluorometric caspase‐9 activity in LNCaP lysates; assay type: cell-based, human; conditions: 10^−6 M
How it was run: (§3)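 Serum-free adapted LNCaP cells were treated with 10−6 M test compound, with pan-caspase inhibitor and etoposide arms as indicated. Lysate was mixed with an equal volume of 20 mM HEPES pH 7.5, 10% glycerol, 2 mM DTT containing 50 μM substrate: DEVD-AFC (caspase-3), IETD-AFC (caspase-8) or LEHD-AFC (caspase-9). Background wells lacked lysate. Fluorescence was read at 400 nm excitation/508 nm emission, expressed as fold over control.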

RWPE‐1 cells = experiment: Metabolic activity; assay type: cell-based, human; conditions: non‐tumorigenic RWPE‐1 compared with PC cell lines
How it was run: as §2

PC‐3 cells [11] = experiment: Metabolic activity; assay type: cell-based, human; conditions: PC‐3, concentrations of 10^−6 M and above
How it was run: as §2

caspase‐3 = experiment: Fluorometric caspase‐3 activity in LNCaP lysates; assay type: cell-based, human; conditions: 10^−6 M
How it was run: as §3

caspase‐8 = experiment: Fluorometric caspase‐8 activity in LNCaP lysates; assay type: cell-based, human; conditions: 10^−6 M
How it was run: as §3

DU145 cells [12] = experiment: Metabolic activity; assay type: cell-based, human; conditions: DU145, concentrations of 10^−6 M and above
How it was run: as §2

LNCaP cells [13] = experiment: Agarose gel electrophoresis of DNA; assay type: cell-based, human; conditions: time course
LNCaP cells [14] = experiment: Adipogenic differentiation; assay type: cell-based, human

Compound | proportion of apoptotic cells (TUNEL) (LNCaP cells [4]) | colony forming efficiency (CFE), antagonists (PC‐3 cells [5]) | ED50 RARγ (RARγ) | ED50 RARα (RARα) | colony forming efficiency (CFE), antagonists (DU145 cells [6]) | ED50 RARβ (RARβ) | colony forming efficiency (CFE), antagonists (LNCaP cells [7]) | also measured
CC1=C(/C=C/C(C)=C/C=C/C(C)=C/C(=O)O)C(C)(C)CCC1 [ATRA, All‐trans‐retinoic acid] |  |  |  |  |  |  |  | effect on cell growth (DU145 cells [1]; DU145, 10^−8 M and above): progressively diminished cell growth; increase in cell numbers (DU145 cells [1]; DU145, 5 days, 10^−11‐10^−9 M): up to 1.5 fold; effect on cell growth (LNCaP cells [2]; 10^−8 M and above): progressively diminished cell growth; increase in cell numbers (LNCaP cells [2]; 5 days, 10^−11‐10^−9 M): up to 1.5 fold; effect on cell growth (PC‐3 cells [3]; PC‐3, 10^−8 M and above): progressively diminished cell growth; increase in cell numbers (PC‐3 cells [3]; PC‐3, 5 days, 10^−11‐10^−9 M): up to 1.5 fold
CCOc1c(Br)cc(C(=O)Nc2ccc(C(=O)O)cc2)cc1C(=O)c1ccc(C)cc1 [AGN196996, 4‐(3‐Bromo‐4‐ethoxy‐5‐(4‐methylbenzoyl)benzamido)benzoic acid] | little evidence of induction of apoptosis | neither ATRA, nor the RARα‐selective antagonist AGN196996 (Figure 1, S1C, S1F and Table 1) proved as effective AGN205728 or AGN194310 | >10 000 nM | 3.9 nM | neither ATRA, nor the RARα‐selective antagonist AGN196996 (Figure 1, S1C, S1F and Table 1) proved as effective AGN205728 or AGN194310 | 4036 nM | neither ATRA, nor the RARα‐selective antagonist AGN196996 (Figure 1, S1C, S1F and Table 1) proved as effective AGN205728 or AGN194310 | effect of co‐treatment on AGN195183‐mediated growth inhibition (LNCaP cells [2]; 4 days, AGN196996 10^−8 M with AGN195183 10^−8 M): abolished AGN195183‐mediated growth inhibition; effect of co‐treatment with ATRA on proliferation (LNCaP cells [2]; 4 days, AGN196996 10^−8 M with ATRA 10^−8 M): promoted proliferation of LNCaP cells
CCc1ccc(C2=CC(C)(C)Sc3ccc(C#Cc4ccc(C(=O)O)cc4)cc32)cc1 [AGN194310, 4‐[[4‐(4‐Ethylphenyl)‐2,2‐dimethyl‐(2H)‐thiochromen‐6‐yl]‐ethynyl]‐benzoic acid] | 35% | diminished the CFE | 2 nM | 4.3 nM | diminished the CFE | 5 nM | diminished the CFE | proportion of cells in G1 phase (LNCaP cells [8]): gradually increased; proportion of cells in S‐phase (LNCaP cells [8]): fall; proportion of cells sub‐G0/G1 (LNCaP cells [8]): ~60%; colony formation (LNCaP cells [9]): inhibited colony formation
Cc1ccc(C2=CCC(C)(C)c3cc(C(/C=C/c4ccc(C(=O)O)cc4)=N/O)ccc32)cc1 [AGN205728, 4‐[(E,3E)‐3‐[8,8‐Dimethyl‐5‐(4‐methylphenyl)‐7H‐naphthalen‐2‐yl]‐3‐hydroxyiminoprop‐1‐enyl]benzoic acid] | 40% | diminished the CFE | 3 nM | 2400.0 nM | diminished the CFE | 4248 nM | diminished the CFE | proportion of cells in G1 phase (LNCaP cells [8]): gradually increased; proportion of cells in S‐phase (LNCaP cells [8]): fall; proportion of cells sub‐G0/G1 (LNCaP cells [8]): ~40%; metabolic activity (LNCaP cells [10]): abolishing metabolic activity; activation of caspase‐9 (caspase‐9): failed to activate; response of metabolic activity (RWPE‐1 cells): significantly diminished response; metabolic activity (PC‐3 cells [11]): abolishing metabolic activity; activation of caspase‐3 (caspase‐3): failed to activate; activation of caspase‐8 (caspase‐8): failed to activate; metabolic activity (DU145 cells [12]): abolishing metabolic activity; DNA fragmentation pattern (LNCaP cells [13]): discrete laddering pattern that is typical of cells undergoing apoptosis
Cbz-Val-Ala-Asp-CH2F [reference compound] |  |  |  |  |  |  |  | effect of pre‐treatment on AGN205728‐induced apoptosis (TUNEL) (LNCaP cells [4]; Z‐VAD‐FMK 5 × 10^−5 M, AGN205728 10^−6 M): failed to diminish induction of apoptosis by AGN205728
CC1(C)CCC(C)(C)c2c1cc(C(=O)Nc1cc(F)c(C(=O)O)c(F)c1)c(O)c2Cl [AGN195183, 4‐(4‐Chloro‐3‐hydroxy‐5,5,8,8‐tetramethyl‐5,6,7,8‐tetrahydronaphthalene‐2‐carboxamido)‐2,6‐difluorobenzoic acid] |  |  | >5000 nM | 20.1 nM |  | >5000 nM |  | 
O=C(Nc1ccccc1)c1cc([N+](=O)[O-])ccc1Cl [GW9662] |  |  |  |  |  |  |  | inhibition of accumulation of lipid droplets (LNCaP cells [14]; differentiation medium, day 14, AGN205327 10^−7 M, GW9662 10^−5 M): of a similar order
CC1(C)CCC(C)(C)c2cc(/C(=N\O)c3cc4cc(C(=O)O)ccc4[nH]3)ccc21 [AGN205327, 2‐[(E)‐N‐Hydroxy‐C‐(5,5,8,8‐tetramethyl‐6,7‐dihydronaphthalen‐2‐yl)carbonimidoyl]‐1H‐indole‐5‐carboxylic acid] |  |  | 32 nM | 3766.0 nM |  | 734 nM |  | effect on ciglitazone‐induced adipogenesis (LNCaP cells [14]; AGN205327 added later than 48 hours post‐induction): failed to have any effect; inhibition of ciglitazone‐induced adipogenic differentiation (LNCaP cells [14]; ciglitazone (10^−7 M), AGN205327 10^−7 M given between 48 hours pre‐ and post‐addition of ciglitazone): ≤ 70%
